Data set [1] concerns HeLa. Nature of the data set: Inhibition of PI3K in human HeLa cells assessed as reduction in EGF-stimulated AKT phosphorylation at T308 at 100 nM preincubated for 10 mins followed by EGF stimulation measured after 5 mins by Western blot analysis. The data set is classed as cell-based. In short, it runs like this: (§1)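 HeLa cells serum-starved overnight, pretreated with compound for 10 min, then stimulated with EGF at 10 ng mL-1 for 5 min. Lysis in boiling SDS sample buffer, protein quantified, equal protein boiled 5 min and run on SDS-PAGE. Transfer to PVDF, Western blot for EGFR/pEGFR (Tyr1068), AKT/pAKT (Ser473, Thr308), ERK1/2/pERK1/2 (Thr202/Tyr204) and GAPDH, with ECL detection.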
(In western blotting, separated proteins are transferred to a membrane and probed.)

Data set [2] addresses Epidermal growth factor receptor (Homo sapiens) (UniProt P00533). Nature of the data set: Inhibition of EGFR in human HeLa cells assessed as reduction in EGF-stimulated ERK1/2 phosphorylation at T202/Y204 at 100 nM preincubated for 10 mins followed by EGF stimulation measured after 5 mins by Western blot analysis. The data set is classed as cell-based. The method in brief:
as §1

Data set [3] has the same target. Nature of the data set: Inhibition of EGFR in human HeLa cells assessed as reduction in EGF-stimulated EGFR Y1068 phosphorylation at 100 nM preincubated for 10 mins followed by EGF stimulation measured after 5 mins by Western blot analysis. The class given is cell-based. The method in brief:
as §1

Data set [4] relates to HeLa. Put plainly: Inhibition of PI3K in human HeLa cells assessed as reduction in EGF-stimulated AKT phosphorylation at S473 at 100 nM preincubated for 10 mins followed by EGF stimulation measured after 5 mins by Western blot analysis. The data set is classed as cell-based. In short, it runs like this: as §1
Data set [5] is described as follows: Glutathione reactivity assessed as formation of (2S)-2-amino-5-((2R)-1-(carboxymethylamino)-3-(1-methoxy-3-oxo-3-(pyridin-2-yl)propylthio)-1-oxopropan-2-ylamino)-5-oxopentanoic acid in presence of pH 7.4 at 25 degC by NMR based method. The conditions noted are these: gsh. The data set is classed as physicochemical.
Data set [6] can be described thus: Electrophilicity towards N-alpha-acetyl lysine in 100 mM pH 8.1 phosphate buffer assessed as (S)-2-acetamido-6-(3-oxo-3-(pyridin-2-yl)prop-1-enylamino)hexanoic acid formation using 10 fold excess N-alpha-acetyl lysine at 25 degC by NMR spectrscopy. The data set is classed as physicochemical. In short, it runs like this:
(§2)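 NMR kinetics of the model electrophile with and without Nα-acetyl lysine, set up as in the glutathione protocol. Phosphate-buffered D2O (100 mM) was at pH 8.1. Electrophile diluted from a 200 mM DMSO-d6 stock; lysine solution freshly prepared in the same buffer.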

Data set [7] is described as follows: Electrophilicity towards N-alpha-acetyl lysine in 100 mM pH 8.1 phosphate buffer assessed as 3-hydroxy-1-(pyridin-2-yl)prop-2-en-1-one formation using 10 fold excess N-alpha-acetyl lysine at 25 degC by NMR spectrscopy. The class given is physicochemical. In short, it runs like this:
as §2

A short description of data set [8]: Electrophilicity towards N-alpha-acetyl lysine in 100 mM pH 7.4 phosphate buffer using 10 fold excess N-alpha-acetyl lysine at 25 degC by NMR spectrscopy. The data set is classed as physicochemical. In short, it runs like this: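 Model electrophile with tenfold excess Nα-acetyl lysine in 100 mM phosphate buffer, pH 7.4, at 25 °C. Set up as in the glutathione NMR kinetics (1.0 mM electrophile from DMSO-d6 stock, buffered D2O).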

Data set [9] can be described thus: Glutathione reactivity assessed as formation of (2S)-2-amino-5-((2R)-1-(carboxymethylamino)-3-(1-methoxy-3-oxo-3-(pyridin-2-yl)propylthio)-1-oxopropan-2-ylamino)-5-oxopentanoic acid in presence of pH 7.4 at 37 degC by NMR based method. The conditions noted are these: gsh. The class given is physicochemical.
The subject of data set [10] is HeLa. Nature of the data set: Inhibition of PI3K in human HeLa cells assessed as reduction in EGF-stimulated AKT phosphorylation at S473 at 1 to 100 nM preincubated for 10 mins followed by EGF stimulation measured after 5 mins by Western blot analysis. The data set is classed as cell-based. The method in brief:
(§3)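 HeLa cells were serum-starved overnight, pretreated with compound for 10 min, then stimulated with 10 ng mL-1 EGF for 5 min. Lysis was in boiling SDS sample buffer, with protein quantified at 660 nm. Equal protein was resolved by SDS-PAGE and Western blotted for pEGFR Tyr1068, pAKT Ser473/Thr308, and pERK1/2 Thr202/Tyr204 with total proteins and GAPDH, detected by ECL.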

Data set [11] has as its system HeLa. Put plainly: Inhibition of PI3K in human HeLa cells assessed as reduction in EGF-stimulated AKT phosphorylation at T308 at 1 to 100 nM preincubated for 10 mins followed by EGF stimulation measured after 5 mins by Western blot analysis. The data set is classed as cell-based. In short, it runs like this:
as §3

The record followed here is ChEMBL document CHEMBL4266033, “Neolymphostin A Is a Covalent Phosphoinositide 3-Kinase (PI3K)/Mammalian Target of Rapamycin (mTOR) Dual Inhibitor That Employs an Unusual Electrophilic Vinylogous Ester” (J Med Chem, 2018).

Active and inactive are the calls of the source. The calls are words filed in the database; no cut-off is given here.

Epidermal growth factor receptor (Homo sapiens), sequence (P00533 whole entry): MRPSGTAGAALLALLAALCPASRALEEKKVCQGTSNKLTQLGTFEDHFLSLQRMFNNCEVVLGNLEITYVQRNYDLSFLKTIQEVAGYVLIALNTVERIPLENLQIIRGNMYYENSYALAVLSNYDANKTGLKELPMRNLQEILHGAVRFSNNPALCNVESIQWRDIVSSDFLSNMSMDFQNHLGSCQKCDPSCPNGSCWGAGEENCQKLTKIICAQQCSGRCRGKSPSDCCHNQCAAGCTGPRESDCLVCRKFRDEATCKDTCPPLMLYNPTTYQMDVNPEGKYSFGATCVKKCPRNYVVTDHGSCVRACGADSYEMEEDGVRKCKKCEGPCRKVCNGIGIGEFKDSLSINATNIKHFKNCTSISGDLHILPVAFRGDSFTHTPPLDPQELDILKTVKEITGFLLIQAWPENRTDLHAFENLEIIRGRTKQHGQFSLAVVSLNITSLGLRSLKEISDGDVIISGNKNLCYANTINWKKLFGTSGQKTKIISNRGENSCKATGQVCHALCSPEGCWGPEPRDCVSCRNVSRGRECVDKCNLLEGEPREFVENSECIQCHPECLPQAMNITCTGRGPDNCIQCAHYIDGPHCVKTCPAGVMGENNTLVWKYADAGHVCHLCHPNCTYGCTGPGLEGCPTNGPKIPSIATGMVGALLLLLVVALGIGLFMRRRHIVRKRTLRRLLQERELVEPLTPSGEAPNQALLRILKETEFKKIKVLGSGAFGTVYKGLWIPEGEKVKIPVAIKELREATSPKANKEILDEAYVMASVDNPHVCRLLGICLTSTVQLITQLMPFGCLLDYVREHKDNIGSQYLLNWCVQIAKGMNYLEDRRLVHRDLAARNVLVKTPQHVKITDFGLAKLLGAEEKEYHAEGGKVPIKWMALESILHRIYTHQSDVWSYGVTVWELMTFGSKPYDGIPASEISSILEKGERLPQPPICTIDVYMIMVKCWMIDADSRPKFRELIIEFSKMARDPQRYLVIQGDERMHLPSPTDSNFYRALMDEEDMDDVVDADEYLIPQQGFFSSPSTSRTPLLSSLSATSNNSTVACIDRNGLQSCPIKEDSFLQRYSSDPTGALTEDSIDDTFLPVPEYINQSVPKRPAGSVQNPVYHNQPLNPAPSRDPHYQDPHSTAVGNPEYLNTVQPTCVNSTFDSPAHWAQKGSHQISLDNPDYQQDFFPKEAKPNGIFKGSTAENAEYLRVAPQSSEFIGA

Turning to `COC[C@H]1OC(=O)c2coc3c2[C@@]1(C)C1=C(C3=O)[C@@H]2CCC(=O)[C@@]2(C)C[C@H]1OC(C)=O`, the inhibition entry in data set [1] and in data set [4] was “Active” throughout. Also, the inhibition result in data set [2] and in [3] was “inactive” throughout.
For `CO/C=C/C(=O)c1ccccn1`, the t1/2 in data set [5] came out at 13 min; in data set [6] it was 60 min; in data set [7], 24 h; in data set [9], 5.4 min. Moreover, in data set [8], the Activity result is given as “Not Active”.
For the molecule `CC(C)C(=O)Nc1cc(N)c2c3c(cc(C(=O)CCO)nc13)C=N2`, the inhibition result in data set [10] and in data set [11] was “inactive” throughout.
